Converted amounts (≈) assume the structure as drawn.
Tests used:
Type in all cases: functional
Proteus vulgaris = test: Antibacterial activity against Proteus vulgaris
Procedure, shortened: (§1)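 Broth microdilution MIC following CLSI guidelines, in cation-adjusted Mueller-Hinton broth, incubated at 35°C. Recent clinical isolates and reference strains, with identity confirmed by automated and standard microbiological methods. Results reported as MIC range, MIC50 and MIC90.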

Klebsiella aerogenes = test: Antibacterial activity against Enterobacter aerogenes; procedure, shortened: as §1
Shigella sonnei = test: Antibacterial activity against Shigella sonnei; procedure, shortened: as §1
Cutibacterium acnes = test: Antibacterial activity against Propionibacterium acnes
Haemophilus influenzae = test: Antibacterial activity against beta-lactamase negative Haemophilus influenzae
Procedure, shortened: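 Broth microdilution MIC following CLSI guidelines, in Haemophilus test medium at 35°C.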

[1] = system: Staphylococcus saprophyticus; test: Antibacterial activity against Staphylococcus saprophyticus; procedure, shortened: as §1
Citrobacter freundii = test: Antibacterial activity against Citrobacter freundii; procedure, shortened: as §1
Enterococcus faecalis [2] = test: Antibacterial activity against VanB-resistant Enterococcus faecalis
Procedure, shortened: (§2)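 Broth microdilution MIC per CLSI guidelines, incubated at 35°C. Cation-adjusted Mueller-Hinton broth for nonfastidious organisms and staphylococci. Streptococci tested in the same broth with 3% lysed horse blood. Anaerobes tested in supplemented Brucella broth inside an anaerobe chamber (5% CO2, 5% H2, 90% N2), read after 48 h. Strains were mainly recent clinical isolates with confirmed identity.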

Burkholderia cepacia = test: Antibacterial activity against Burkholderia cepacia; procedure, shortened: as §1
[3] = system: Peptoniphilus asaccharolyticus; test: Antibacterial activity against Peptostreptococcus asaccharolyticus
Procedure, shortened: (§3)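 Anaerobic broth microdilution MIC following CLSI guidelines, in supplemented Brucella broth. Run in an anaerobe chamber under 5% CO2, 5% H2 and 90% N2 at 35°C, and read after 48 h. Reported as MIC range, MIC50 and MIC90.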

Anaerococcus prevotii = test: Antibacterial activity against Peptostreptococcus prevotii; procedure, shortened: as §3
Prevotella sp. = test: Antibacterial activity against Prevotella sp.; procedure, shortened: as §3
Staphylococcus warneri = test: Antibacterial activity against Staphylococcus warneri; procedure, shortened: as §1
Prevotella bivia = test: Antibacterial activity against Prevotella bivia; procedure, shortened: as §3
Moraxella catarrhalis = test: Antibacterial activity against beta-lactamase positive Moraxella catarrhalis
Corynebacterium jeikeium = test: Antibacterial activity against Corynebacterium jeikeium
Procedure, shortened: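 Broth microdilution MIC following CLSI guidelines, in cation-adjusted Mueller-Hinton broth containing 3% lysed horse blood, incubated at 35°C. Clinical isolates with identity confirmed. Reported as MIC range, MIC50 and MIC90.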

[4] = system: Stenotrophomonas maltophilia; test: Antibacterial activity against Stenotrophomonas maltophilia; procedure, shortened: as §1
Streptococcus sanguinis = test: Antibacterial activity against Streptococcus sanguis
Procedure, shortened: (§4)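 Broth microdilution MIC following CLSI guidelines, in cation-adjusted Mueller-Hinton broth with 3% lysed horse blood. Plates incubated at 35°C. Clinical isolates and reference strains, with identity confirmed by standard microbiological methods.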

Fusobacterium nucleatum = test: Antibacterial activity against Fusobacterium nucleatum; procedure, shortened: as §3
Enterococcus faecalis [5] = test: Antibacterial activity against beta-lactamase positive Enterococcus faecalis
Procedure, shortened: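 MIC by CLSI broth microdilution for nonfastidious organisms, in cation-adjusted Mueller-Hinton broth incubated at 35°C.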

Streptococcus viridans = test: Antibacterial activity against Streptococcus viridans; procedure, shortened: as §4
Enterococcus faecium [6] = test: Antibacterial activity against Enterococcus faecium; procedure, shortened: as §2
Escherichia coli = test: Antibacterial activity against Escherichia coli; procedure, shortened: as §1
Staphylococcus aureus = test: Antibacterial activity against oxacillin and levofloxacin-resistant Staphylococcus aureus; procedure, shortened: as §2
Enterobacter cloacae = test: Antibacterial activity against Enterobacter cloacae; procedure, shortened: as §1
Neisseria gonorrhoeae = test: Antibacterial activity against Neisseria gonorrhoeae
Procedure, shortened: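 MIC by broth microdilution in gonococcal broth, incubated at 35°C in 5% CO2. Reported as MIC range, MIC50 and MIC90.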

Enterococcus faecalis [7] = test: Antibacterial activity against Enterococcus faecalis; procedure, shortened: as §2
Clostridium perfringens = test: Antibacterial activity against Clostridium perfringens; procedure, shortened: as §2
Streptococcus equinus = test: Antibacterial activity against Streptococcus bovis; procedure, shortened: as §4
Finegoldia magna = test: Antibacterial activity against Peptostreptococcus magnus; procedure, shortened: as §3
Streptococcus pneumoniae = test: Antibacterial activity against penicillin-resistant Streptococcus pneumoniae; procedure, shortened: as §2
Enterococcus gallinarum = test: Antibacterial activity against Enterococcus gallinarum
Shigella flexneri = test: Antibacterial activity against Shigella flexneri; procedure, shortened: as §1
[8] = system: Parabacteroides distasonis; test: Antimicrobial activity against Bacteroides distasonis
Procedure, shortened: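 Anaerobic broth microdilution MIC following CLSI guidelines, in supplemented Brucella broth. Incubated at 35°C in a chamber under 5% CO2, 5% H2 and 90% N2. Read after 48 h.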

Enterococcus faecalis [9] = test: Antibacterial activity against VanA-resistant Enterococcus faecalis; procedure, shortened: as §2
Enterococcus faecium [10] = test: Antibacterial activity against VanB-resistant Enterococcus faecium; procedure, shortened: as §2

C[C@H]1NCc2cc(-c3ccc4c(=O)c(C(=O)O)cn(C5CC5)c4c3OC(F)F)ccc21 [GARENOXACIN]
MIC (Proteus vulgaris): 0.25 µg/mL (≈ 0.586 µM) | MIC50 (Klebsiella aerogenes): 2 µg/mL (≈ 4.69 µM) | MIC90 (Klebsiella aerogenes): > 64 µg/mL | MIC50 (Shigella sonnei): 0.03 µg/mL (≈ 0.0704 µM) | MIC90 (Shigella sonnei): 0.125 µg/mL (≈ 0.293 µM) | MIC50 (Cutibacterium acnes): 1 µg/mL (≈ 2.35 µM) | MIC90 (Cutibacterium acnes): 2 µg/mL (≈ 4.69 µM) | MIC50 (Haemophilus influenzae): 0.008 µg/mL (≈ 0.0188 µM) | MIC90 (Haemophilus influenzae): 0.03 µg/mL (≈ 0.0704 µM) | MIC50 [1]: 0.03 µg/mL (≈ 0.0704 µM) | MIC90 [1]: 0.06 µg/mL (≈ 0.141 µM) | MIC50 (Citrobacter freundii): 1 µg/mL (≈ 2.35 µM) | MIC90 (Citrobacter freundii): > 64 µg/mL | MIC50 (Enterococcus faecalis [2]): 2 µg/mL (≈ 4.69 µM) | MIC90 (Enterococcus faecalis [2]): 8 µg/mL (≈ 18.8 µM) | MIC50 (Burkholderia cepacia): 32 µg/mL (≈ 75 µM) | MIC90 (Burkholderia cepacia): > 64 µg/mL | MIC [3]: 0.015 µg/mL (≈ 0.0352 µM) | MIC (Anaerococcus prevotii): 0.015 µg/mL (≈ 0.0352 µM) | MIC50 (Prevotella sp.): 0.25 µg/mL (≈ 0.586 µM) | MIC90 (Prevotella sp.): 1 µg/mL (≈ 2.35 µM) | MIC (Staphylococcus warneri): 0.03 µg/mL (≈ 0.0704 µM) | MIC50 (Prevotella bivia): 0.25 µg/mL (≈ 0.586 µM) | MIC90 (Prevotella bivia): 1 µg/mL (≈ 2.35 µM) | MIC50 (Moraxella catarrhalis): 0.06 µg/mL (≈ 0.141 µM) | MIC90 (Moraxella catarrhalis): 0.06 µg/mL (≈ 0.141 µM) | MIC50 (Corynebacterium jeikeium): 0.25 µg/mL (≈ 0.586 µM) | MIC90 (Corynebacterium jeikeium): 0.25 µg/mL (≈ 0.586 µM) | MIC50 [4]: 4 µg/mL (≈ 9.38 µM) | MIC90 [4]: 8 µg/mL (≈ 18.8 µM) | MIC50 (Streptococcus sanguinis): 0.125 µg/mL (≈ 0.293 µM) | MIC90 (Streptococcus sanguinis): 0.25 µg/mL (≈ 0.586 µM) | MIC (Fusobacterium nucleatum): 0.125 µg/mL (≈ 0.293 µM) | MIC (Enterococcus faecalis [5]): 0.125 µg/mL (≈ 0.293 µM) | MIC50 (Streptococcus viridans): 0.125 µg/mL (≈ 0.293 µM) | MIC90 (Streptococcus viridans): 0.25 µg/mL (≈ 0.586 µM) | MIC50 (Enterococcus faecium [6]): 8 µg/mL (≈ 18.8 µM) | MIC90 (Enterococcus faecium [6]): 32 µg/mL (≈ 75 µM) | MIC50 (Escherichia coli): 0.06 µg/mL (≈ 0.141 µM) | MIC90 (Escherichia coli): 1 µg/mL (≈ 2.35 µM) | MIC50 (Staphylococcus aureus): 2 µg/mL (≈ 4.69 µM) | MIC90 (Staphylococcus aureus): 4 µg/mL (≈ 9.38 µM) | MIC50 (Enterobacter cloacae): 0.125 µg/mL (≈ 0.293 µM) | MIC90 (Enterobacter cloacae): 2 µg/mL (≈ 4.69 µM) | MIC50 (Neisseria gonorrhoeae): 0.004 µg/mL (≈ 0.00938 µM) | MIC90 (Neisseria gonorrhoeae): 0.004 µg/mL (≈ 0.00938 µM) | MIC50 (Enterococcus faecalis [7]): 2 µg/mL (≈ 4.69 µM) | MIC90 (Enterococcus faecalis [7]): 4 µg/mL (≈ 9.38 µM) | MIC50 (Clostridium perfringens): 0.5 µg/mL (≈ 1.17 µM) | MIC90 (Clostridium perfringens): 1 µg/mL (≈ 2.35 µM) | MIC50 (Streptococcus equinus): 0.25 µg/mL (≈ 0.586 µM) | MIC90 (Streptococcus equinus): 0.25 µg/mL (≈ 0.586 µM) | MIC (Finegoldia magna): 0.015 µg/mL (≈ 0.0352 µM) | MIC50 (Streptococcus pneumoniae): 0.03 µg/mL (≈ 0.0704 µM) | MIC90 (Streptococcus pneumoniae): 0.125 µg/mL (≈ 0.293 µM) | MIC50 (Enterococcus gallinarum): 0.25 µg/mL (≈ 0.586 µM) | MIC90 (Enterococcus gallinarum): 0.2 µg/mL (≈ 0.469 µM) | MIC50 (Shigella flexneri): 0.03 µg/mL (≈ 0.0704 µM) | MIC90 (Shigella flexneri): 0.125 µg/mL (≈ 0.293 µM) | MIC50 [8]: 2 µg/mL (≈ 4.69 µM) | MIC90 [8]: 4 µg/mL (≈ 9.38 µM) | MIC (Enterococcus faecalis [9]): 2 µg/mL (≈ 4.69 µM) | MIC (Enterococcus faecium [10]): 4 µg/mL (≈ 9.38 µM)
